Measurements published in ChEMBL document CHEMBL5634200, “Discovery of the First Potent DYRK2 Proteolysis Targeting Chimera Degraders” (ACS Med Chem Lett, 2024).
Activity calls are given as the source filed them. The calls are words filed in the database; no cut-off is given here.

What was measured:
[1] = tested on: MDA-MB-231; assay: Antiproliferative activity against human MDA-MB-231 cells assessed as inhibition of cell proliferation by CCK-8 assay; type: functional, cell-based
[2] = target: T1, Dual specificity tyrosine-phosphorylation-regulated kinase 2 (Homo sapiens, UniProt Q92630); assay: Binding affinity to DYRK2 (unknown origin) assessed as dissociation constant by SPR analysis
T1 sequence (Q92630 whole entry): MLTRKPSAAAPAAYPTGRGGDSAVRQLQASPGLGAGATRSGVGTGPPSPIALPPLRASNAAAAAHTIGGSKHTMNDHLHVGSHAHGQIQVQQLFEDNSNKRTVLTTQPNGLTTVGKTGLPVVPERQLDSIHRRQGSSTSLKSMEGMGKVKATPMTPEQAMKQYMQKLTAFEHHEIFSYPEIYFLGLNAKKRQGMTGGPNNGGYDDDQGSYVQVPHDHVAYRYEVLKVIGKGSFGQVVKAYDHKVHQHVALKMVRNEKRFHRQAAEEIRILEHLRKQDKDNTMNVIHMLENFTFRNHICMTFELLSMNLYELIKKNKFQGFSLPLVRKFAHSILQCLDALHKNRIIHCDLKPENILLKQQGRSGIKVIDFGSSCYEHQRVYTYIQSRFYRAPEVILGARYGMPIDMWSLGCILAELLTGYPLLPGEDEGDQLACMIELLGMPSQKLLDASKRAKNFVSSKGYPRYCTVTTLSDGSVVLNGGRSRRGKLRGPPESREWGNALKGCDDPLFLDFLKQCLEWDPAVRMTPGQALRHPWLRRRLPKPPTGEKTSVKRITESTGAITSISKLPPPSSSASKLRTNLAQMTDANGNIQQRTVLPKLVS

[3] = target: T1, Dual specificity tyrosine-phosphorylation-regulated kinase 2; assay: Inhibition of human recombinant DYRK2 using KKISGRLSPIMTEQ as substrate incubated for 60 mins in the presence of ATP by ADP-Glo kinase assay
[4] = target: T2, Protein cereblon/Dual specificity tyrosine-phosphorylation-regulated kinase 2 (Homo sapiens, UniProt Q92630+Q96SW2); assay: PROTAC activity at CRBN/DYRK2 in human HeLa cells assessed as induction of DYRK2 degradation at 10 to 20 uM incubated for 24 hrs by Western blot analysis; type: cell-based; conditions: dose 10-20 µM
Procedure, shortened: (§1)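 HeLa cells treated 24 h (one series at 10 and 20 μM, another at 5 and 10 μM); DYRK2 immunoblotted with GAPDH loading reference; band quantitation as mean ± SEM of three independent replicates, one-way ANOVA.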

[5] = target: T2, Protein cereblon/Dual specificity tyrosine-phosphorylation-regulated kinase 2; assay: PROTAC activity at CRBN/DYRK2 in human HeLa cells assessed as reduction in DYRK2 protein level at 5 to 10 uM incubated for 12 hrs by Western blot analysis; type: cell-based; conditions: dose 5-10 µM
[6] = target: T2, Protein cereblon/Dual specificity tyrosine-phosphorylation-regulated kinase 2; assay: PROTAC activity at CRBN/DYRK2 in human HeLa cells assessed as induction of DYRK2 degradation at 5 to 10 uM incubated for 24 hrs by Western blot analysis; type: cell-based; conditions: dose 5-10 µM; procedure, shortened: as §1
[7] = target: T2, Protein cereblon/Dual specificity tyrosine-phosphorylation-regulated kinase 2; assay: PROTAC activity at CRBN/DYRK2 in human MDA-MB-231 cells assessed as decrease in c-Myc phosphorylation at Ser62 residue at 5 to 20 uM incubated for 12 hrs by Western blot analysis; type: cell-based; conditions: dose 5-20 µM
Procedure, shortened: (§2)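 MM231 cells exposed 12 h across 1.25 to 20 μM; phospho-p53 (Ser46) and phospho-c-Myc (Ser62) immunoblotted, GAPDH loading reference; mean ± SEM of three independent replicates, one-way ANOVA.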

[8] = target: T2, Protein cereblon/Dual specificity tyrosine-phosphorylation-regulated kinase 2; assay: PROTAC activity at CRBN/DYRK2 in human MDA-MB-231 cells assessed as reduction of DYRK2 protein level at 5 uM incubated for 12 hrs in presence of 3,5-bis(2-bromobenzylidene)piperidin-4-one by Western blot analysis; type: cell-based
[9] = target: T2, Protein cereblon/Dual specificity tyrosine-phosphorylation-regulated kinase 2; assay: PROTAC activity at CRBN/DYRK2 in human HeLa cells assessed as decrease in DYRK2 level by measuring reduction in fluorescence intensity at 5 to 10 uM incubated for 12 hrs by immunofluorescence based confocal laser scanning microscopy; type: cell-based; conditions: dose 5-10 µM
Procedure, shortened: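 HeLa cells treated 5 and 10 μM for 12 h; DYRK2 immunostained, Cy3 fluorescence intensity read by confocal laser scanning microscopy and quantified.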

[10] = target: T2, Protein cereblon/Dual specificity tyrosine-phosphorylation-regulated kinase 2; assay: PROTAC activity at CRBN/DYRK2 in human MDA-MB-231 cells assessed as induction of DYRK2 degradation at 2.5 to 40 uM incubated for 24 hrs by Western blot analysis; type: cell-based; conditions: dose 2.5-40 µM
Procedure, shortened: (§3)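 MM231 cells given graded concentrations for 24 h; DYRK2 Western blot with GAPDH loading reference, three independent replicates (mean ± SEM); DC50 taken from concentration–degradation data.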

[11] = target: T2, Protein cereblon/Dual specificity tyrosine-phosphorylation-regulated kinase 2; assay: PROTAC activity at CRBN/DYRK2 in human MDA-MB-231 cells assessed as increase in ubiquitination of DYRK2 at 10 uM incubated for 12 hrs by coimmunoprecipitation analysis; type: cell-based
Procedure, shortened: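 MM231 cells pretreated with 10 μM MG132 for 2 h, then compound for 12 h; DYRK2 and ubiquitin examined by co-immunoprecipitation.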

[12] = target: T2, Protein cereblon/Dual specificity tyrosine-phosphorylation-regulated kinase 2; assay: PROTAC activity at CRBN/DYRK2 in human HeLa cells assessed as induction of DYRK2 degradation at 2.5 to 40 uM incubated for 24 hrs by Western blot analysis; type: cell-based; conditions: dose 2.5-40 µM
Procedure, shortened: (§4)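 HeLa cells exposed to graded concentrations for 24 h; DYRK2 Western blot normalised to GAPDH, three independent replicates (mean ± SEM); DC50 derived from concentration series.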

[13] = target: T2, Protein cereblon/Dual specificity tyrosine-phosphorylation-regulated kinase 2; assay: PROTAC activity at CRBN/DYRK2 in human MDA-MB-231 cells assessed as reduction in DYRK2 degradation level at 10 uM preincubated with MG132 for 2 hrs followed by compound addition and further incubated for 12 hrs by Western blot analysis; type: cell-based
Procedure, shortened: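 MM231 cells pretreated 2 h with 10 μM MG132 (UPS inhibitor) before compound for 12 h; DYRK2 Western blot with GAPDH reference, three independent replicates, one-way ANOVA.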

[14] = target: T2, Protein cereblon/Dual specificity tyrosine-phosphorylation-regulated kinase 2; assay: PROTAC activity at CRBN/DYRK2 in human MDA-MB-231 cells assessed as decrease in p53 phosphorylation at Ser46 residue at 5 to 20 uM incubated for 12 hrs by Western blot analysis; type: cell-based; conditions: dose 5-20 µM; procedure, shortened: as §2
[15] = target: T2, Protein cereblon/Dual specificity tyrosine-phosphorylation-regulated kinase 2; assay: PROTAC activity at CRBN/DYRK2 in human MDA-MB-231 cells assessed as induction of DYRK2 degradation incubated for 24 hrs by Western blot analysis; type: cell-based; procedure, shortened: as §3
[16] = target: T2, Protein cereblon/Dual specificity tyrosine-phosphorylation-regulated kinase 2; assay: PROTAC activity at CRBN/DYRK2 in human MDA-MB-231 cells assessed as decrease in DYRK2 level at 2.5 to 10 uM incubated for 12 hrs by flow cytometry analysis; type: cell-based; conditions: dose 5-10 µM, in the assay text read “5 to 10 uM” for “2.5 to 10 uM”
Procedure, shortened: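 MM231 cells treated 12 h; DYRK2 immunostaining quantified by flow cytometry as FITC-A channel fluorescence intensity.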

[17] = target: T2, Protein cereblon/Dual specificity tyrosine-phosphorylation-regulated kinase 2; assay: PROTAC activity at CRBN/DYRK2 in human HeLa cells assessed as induction of DYRK2 degradation incubated for 24 hrs by Western blot analysis; type: cell-based; procedure, shortened: as §4
[18] = target: T2, Protein cereblon/Dual specificity tyrosine-phosphorylation-regulated kinase 2; assay: PROTAC activity at CRBN/DYRK2 in human HeLa cells assessed as decrease in DYRK2 level at 5 uM by Western blot analysis; type: cell-based; conditions: time 3-24 hrs, TDE = time-dependent effect
Procedure, shortened: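 HeLa cells held at 5 μM over a time course (3 to 24 h); DYRK2 immunoblot normalised to GAPDH, quantified from three independent replicates, one-way ANOVA.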

Q: `COc1cc(/C=C/C(=O)CC(=O)/C=C/c2ccc(O)c(OC)c2)ccc1O` [CURCUMIN] was tested. Which IC50 [1] did it give?
A: The IC50 was over 20 µM.

Q: What about the Kd [2] of the same molecule?
A: Its Kd is 14.5 µM.

Q: And the IC50 [3]?
A: Its IC50 is 0.01 µM.

Q: For `COc1cc(/C=C/C(=O)CC(=O)/C=C/c2ccc(OC(=O)CCOCCOCCOCCNC(=O)COc3cccc4c3C(=O)N(C3CCC(=O)NC3=O)C4=O)c(OC)c2)ccc1O` (centres undefined), which Activity [4] is on record?
A: Its Activity is “Active”.

Q: With `COc1cc(/C=C/C(=O)CC(=O)/C=C/c2ccc(OC(=O)CCOCCOCCNC(=O)COc3cccc4c3C(=O)N(C3CCC(=O)NC3=O)C4=O)c(OC)c2)ccc1O` (centres undefined) as the molecule, how does the Activity [4] read?
A: The Activity was “Active”.

Q: `CN1C(=O)CCC(N2C(=O)c3cccc(NCCOCCOCCOCCNC(=O)CN4C/C(=C\c5ccccc5Br)C(=O)/C(=C/c5ccccc5Br)C4)c3C2=O)C1=O` (centres undefined) was tested. Which Activity [5] did it give?
A: The Activity was “inactive”.

Q: With `O=C(CN1C/C(=C\c2ccccc2F)C(=O)/C(=C/c2ccccc2F)C1)NCCOCCOCCNc1cccc2c1C(=O)N(C1CCC(=O)NC1=O)C2=O` (centres undefined) as the molecule, how does the Activity [6] read?
A: The Activity was “Active”.

Q: Which Activity [7] does the source give for `O=C(CN1C/C(=C\c2ccccc2Br)C(=O)/C(=C/c2ccccc2Br)C1)NCCOCCOCCOCCNc1cccc2c1C(=O)N(C1CCC(=O)NC1=O)C2=O` (centres undefined) here?
A: Its Activity is “Active”.

Q: What about the Activity [8] of the same molecule?
A: The Activity was “inactive”.

Q: What about the Activity [6] of the same molecule?
A: Its Activity is “Active”.

Q: And the Activity [9]?
A: Its Activity is “Active”.

Q: What about the Activity [10] of the same molecule?
A: Its Activity is “Active”.

Q: And the Activity [11]?
A: The Activity was “Active”.

Q: And the Activity [12]?
A: The Activity was “Active”.

Q: And the IC50 [1]?
A: Its IC50 is 9.1 µM.

Q: What about the Kd [2] of the same molecule?
A: Its Kd is 29.7 µM.

Q: What about the Activity [13] of the same molecule?
A: Its Activity is “inactive”.

Q: What about the Activity [14] of the same molecule?
A: Its Activity is “Active”.

Q: And the DC50 [15]?
A: Its DC50 is 1.61 µM.

Q: And the Activity [16]?
A: The Activity was “Active”.

Q: What about the DC50 [17] of the same molecule?
A: The DC50 was 3.26 µM.

Q: What about the Activity [18] of the same molecule?
A: Its Activity is “Tde”.

Q: With `O=C(CN1C/C(=C\c2ccccc2F)C(=O)/C(=C/c2ccccc2F)C1)NCCOCCOCCOCCNc1cccc2c1C(=O)N(C1CCC(=O)NC1=O)C2=O` (centres undefined) as the molecule, how does the Activity [6] read?
A: The Activity was “Active”.

Q: `O=C(CN1C/C(=C\c2ccccc2Cl)C(=O)/C(=C/c2ccccc2Cl)C1)NCCOCCOCCNc1cccc2c1C(=O)N(C1CCC(=O)NC1=O)C2=O` (centres undefined) was tested. Which Activity [6] did it give?
A: Its Activity is “Active”.

Q: For `O=C(CN1C/C(=C\c2ccccc2Cl)C(=O)/C(=C/c2ccccc2Cl)C1)NCCOCCOCCOCCNc1cccc2c1C(=O)N(C1CCC(=O)NC1=O)C2=O` (centres undefined), which Activity [6] is on record?
A: The Activity was “Active”.

Q: How did the Activity [6] turn out when `O=C(CN1C/C(=C\c2ccccc2Br)C(=O)/C(=C/c2ccccc2Br)C1)NCCOCCOCCNc1cccc2c1C(=O)N(C1CCC(=O)NC1=O)C2=O` (centres undefined) was run?
A: The Activity was “Active”.

Q: For `O=C1/C(=C/c2ccccc2Br)CNC/C1=C\c1ccccc1Br`, which IC50 [1] is on record?
A: Its IC50 is 4.2 µM.

Q: And the Kd [2]?
A: Its Kd is 7.9 µM.

Q: And the IC50 [3]?
A: The IC50 was 0.024 µM.
